Results as given in PubChem BioAssay.
Active and inactive are the calls of the source.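 Rule for the calls, unless noted: active = inhibition at or above 50% at 10 µM; inactive = inhibition below 50%.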

What was measured:
[1] = inhibitors of TNFa-induced NFkB p65 translocation, primary screen, imaging, HUVEC, MLSMR starter and 10KST1 sets (AID 438;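 active = inhibition above 20% together with a positive visual image hit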;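 note: compound added about 3h40 before a 20 min TNFalpha stimulation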;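 for inhibition: signal is the nuclear over cytoplasmic p65 intensity ratio per well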); settings: HUVEC TNFa-induced p65 nuclear translocation; cell count: measured here: nuclei count (cytotoxicity indicator), at 2.08 µM; inhibition: at 2 µM, stronger effect = higher value, 0% TNFa-plus-vehicle, 100% no-TNFa wells
[2] = reduction of polyQ htt aggregates in cells – imaging, exon1htt(103Q)mCFP cells, high-content imaging, primary screen (AID 483;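 active = visual image review flags a hit and inhibition of aggregation exceeds 20%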;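 note: compound exposure lasted 3 days before fixation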;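 for nuclei count: percent of the per-plate median nuclei count of sample wells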); settings: exon1htt(103Q)mCFP cell line, aggregate imaging, at 2 µM; inhibition of aggregation: stronger effect = higher value; nuclei count: measured here: cell count, toxicity
[3] = endothelial E-selectin expression blockers – imaging, HUVEC, immunofluorescence, MLSMR starter and 10KST1 sets, primary screen (AID 487;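 active = visually confirmed hit in the image check and inhibition above 20%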;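 for inhibition: signal is fraction of cell area covered by stained E-selectin grains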;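 for nuclei count: 100% = median nuclei count of all wells on the same plate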); settings: HUVEC TNFalpha-induced E-selectin immunofluorescence imaging, at 2 µM; inhibition: stronger effect = higher value; nuclei count: measured here: cell number, toxicity
[4] = target: Voltage-gated potassium channel subunit beta-2 (Rattus norvegicus) (UniProt P62483); assay: inhibitors of rat Kvbeta2 reductase activity – biochemical, NADPH fluorescence, primary screen (AID 622;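 active = fluorescence slope higher than the sample average by over 3 SD, cut at about -0.22 in these data, passing the limit was not always enough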;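 note: slope of raw intensity against log time taken from 70 to 1610 s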); settings: recombinant KvBeta, 4-cyanobenzaldehyde reduction, at 10 µM, stronger effect = higher value
[5] = target: Voltage-gated potassium channel subunit beta-2 (Rattus norvegicus) (UniProt P62483); assay: enhancers of rat Kvbeta2 NADPH turnover – biochemical, NADPH fluorescence, primary screen (AID 623;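 active = NADPH fluorescence slope more negative than the mean of all samples by about 3 SD, 99.7% confidence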;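 note: fluorescence intensity change per second fitted from 20 to 320 s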); settings: Recombinant KvBeta, NADPH fluorescence decrease slope, 10 min; at 10 µM; stronger effect = lower value
[6] = target: Muscarinic acetylcholine receptor M4 (Homo sapiens) (UniProt P08173); assay: M4-linked GIRK flux change, two-sided – cell-based, HEK293 M4/GIRK, thallium flux, BTC-AM, M4 allosteric agonist project, primary screen (AID 625;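 active = fluorescence slope after compound addition differing from the mean of all tested samples at 99.7% confidence, mostly higher but some lower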;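 note: thallium influx through GIRK channels coupled to M4 in HEK293 cells with BTC-AM dye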); settings: at 10 µM, actives lie on both sides
Method in brief: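 Assay system: HEK293 cells with M4 receptor and GIRK channels / Controls: carbachol and DMSO controls / Schedule: 1 h dye loading, 2 min kinetic read / Technique: kinetic fluorescence with BTC-AM dye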

[7] = blockers of RIG-like receptor reporter activation – cell-based, Sendai virus stimulus, luciferase, 10K MLSCN set, TLR/RLR signaling modifier project, primary screen (AID 602276); settings: HEK293 RL24 IRF3 luciferase reporter, at 10 µM, stronger effect = higher value;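 note: firefly luciferase from ISG56 promoter only with Renilla not read in this screen; 0% = Sendai virus plus DMSO and 100% = medium plus DMSO without virus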
[8] = TLR3 IRF3 reporter activation blockers – cell-based, poly I:C stimulus, luciferase, 10K MLSCN set, primary screen (AID 602277;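 active = inhibition of the reporter signal at or above 50%; inactive = inhibition below 50%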); settings: HEK293-TLR3 RL24 IRF3 luciferase reporter, at 10 µM, stronger effect = higher value

Sequence of Voltage-gated potassium channel subunit beta-2 (Rattus norvegicus) (P62483 whole entry, looked up): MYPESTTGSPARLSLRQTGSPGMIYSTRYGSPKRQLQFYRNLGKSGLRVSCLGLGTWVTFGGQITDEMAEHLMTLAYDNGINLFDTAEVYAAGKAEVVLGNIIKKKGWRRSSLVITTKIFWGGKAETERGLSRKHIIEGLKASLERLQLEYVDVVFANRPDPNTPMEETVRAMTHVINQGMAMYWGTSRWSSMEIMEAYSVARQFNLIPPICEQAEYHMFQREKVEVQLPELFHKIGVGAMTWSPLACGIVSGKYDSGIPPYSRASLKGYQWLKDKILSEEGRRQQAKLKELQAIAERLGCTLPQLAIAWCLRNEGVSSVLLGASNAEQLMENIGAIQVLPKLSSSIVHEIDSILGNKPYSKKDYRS
Sequence of Muscarinic acetylcholine receptor M4 (Homo sapiens) (P08173 whole entry, looked up): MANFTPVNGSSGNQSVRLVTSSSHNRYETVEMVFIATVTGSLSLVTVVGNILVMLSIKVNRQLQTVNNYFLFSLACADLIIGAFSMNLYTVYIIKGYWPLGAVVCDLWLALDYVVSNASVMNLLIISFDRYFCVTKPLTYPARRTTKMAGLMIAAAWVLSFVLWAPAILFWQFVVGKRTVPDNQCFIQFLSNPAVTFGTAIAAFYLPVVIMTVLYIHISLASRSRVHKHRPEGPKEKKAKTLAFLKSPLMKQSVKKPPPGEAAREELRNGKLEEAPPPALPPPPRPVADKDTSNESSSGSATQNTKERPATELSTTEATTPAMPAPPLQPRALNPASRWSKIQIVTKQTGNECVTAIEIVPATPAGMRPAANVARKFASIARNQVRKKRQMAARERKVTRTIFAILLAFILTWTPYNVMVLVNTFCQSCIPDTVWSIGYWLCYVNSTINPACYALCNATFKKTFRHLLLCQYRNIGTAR

Structure (SMILES) | cell count [1] | inhibition [1] | inhibition of aggregation [2] | nuclei count [2] [%] | inhibition [3] | nuclei count [3] [%] | fluorescence slope [4] | NADPH fluorescence slope [5] | fluorescence slope [6] | inhibition [7] | inhibition [8]
CN(C)S(=O)(=O)c1ccc(C(=O)Nc2ccccc2C(=O)O)cc1 | 487 | -8.9% (inactive) | 13.1% (inactive) | 83 | -1.2% (inactive) | 78 | -0.52 (inactive) | -3.3e-05 (inactive) | 0.00545 (inactive) | 2.15% (inactive) | 46.7% (inactive)
Cc1ccc2c(COn3nnc4ccc(S(=O)(=O)N(C)C)cc43)cc(=O)oc2c1C | 702 | 5.3% (inactive) | 16.4% (inactive) | 96.2 | 30.2% (inactive) | 94.7 | -0.543 (inactive) | -6.4e-05 (inactive) | 0.00895 (inactive) | -1.62% (inactive) | 10.1% (inactive)
CN1C(=O)CSc2ccc(NC(=O)N3CCN(c4ccccn4)CC3)cc21 | 589 | -16.4% (inactive) | -49% (inactive) | 76.7 | -57.6% (inactive) | 112 | -0.455 (inactive) | 8e-05 (inactive) | 0.00601 (inactive) | -6.76% (inactive) | 21.6% (inactive)
CCOc1cc(C)c(Cl)cc1S(=O)(=O)N(C)C | 682 | -14.7% (inactive) | -26.4% (inactive) | 113 | -5.4% (inactive) | 99.4 | -0.565 (inactive) | -5.1e-05 (inactive) | 0.00578 (inactive) | 20.4% (inactive) | 22.4% (inactive)
COc1ccc(CN(C(=O)c2ccccc2OC)C2CCS(=O)(=O)C2)cc1 (centres undefined) | 452 | 2.2% (inactive) | 23% (inactive) | 75 | 13.1% (inactive) | 109 | -0.58 (inactive) | -7.5e-05 (inactive) | 0.00303 (inactive) | 14.2% (inactive) | 23.7% (inactive)
Cc1noc(C)c1C(=O)Nc1sc(C)c(C)c1C#N | 264 | 3.7% (inactive) | 7.6% (inactive) | 87.5 | -40.3% (inactive) | 103 | -0.436 (inactive) | -2.4e-06 (inactive) | 0.00444 (inactive) | -9.52% (inactive) | -43.8% (inactive)
Cc1ccc(NC(=O)CSc2nnc(NC(=O)CN3CCOCC3)s2)cc1 | 294 | -10% (inactive) | -0.1% (inactive) | 27.7 | -43.2% (inactive) | 106 | -0.438 (inactive) | -7.3e-05 (inactive) | 0.00533 (inactive) | 12.7% (inactive) | 22.7% (inactive)
COCCn1c(-c2ccc(OC)c(OC)c2)nc2ccccc21 | 247 | -1.1% (inactive) | 28.5% (inactive) | 85.8 | 16.7% (inactive) | 77.6 | -0.536 (inactive) | -3.2e-05 (inactive) | 0.00485 (inactive) | -2.29% (inactive) | 11% (inactive)
CCc1nnc(NC(=O)OCc2ccccc2)s1 | 414 | 8.1% (inactive) | 0.2% (inactive) | 99.3 | -59.3% (inactive) | 120 | -0.579 (inactive) | -1.5e-05 (inactive) | 0.00857 (inactive) | -17.2% (inactive) | -43.4% (inactive)
O=S(=O)(NCCc1ccccn1)c1cccs1 | 601 | -23% (inactive) | -31.3% (inactive) | 119 | -28.9% (inactive) | 147 | -0.417 (inactive) | -0.000114 (inactive) | 0.00561 (inactive) | 19.1% (inactive) | 34.4% (inactive)
CCCCOC(=O)CSc1nc2c(cc1C#N)C(=O)CC(C)(C)C2 | 531 | 6.7% (inactive) | -21.3% (inactive) | 98.4 | 37.8% (inactive) | 96.9 | -0.447 (inactive) | -0.000295 (inactive) | 0.00537 (inactive) | -23.7% (inactive) | -55.1% (inactive)
COc1cccc2c(=O)c3c(cnn3C)n(C)c12 | 279 | 16.3% (inactive) | -31.5% (inactive) | 52.8 | -37.2% (inactive) | 111 | -0.412 (inactive) | 3.1e-05 (inactive) | 0.00385 (inactive) | -10.8% (inactive) | -29.4% (inactive)
COC(=O)C1(C(=O)OC)Sc2ccccc2C1=O | 427 | -11.6% (inactive) | 12.5% (inactive) | 75.3 | 30.1% (inactive) | 97.1 | -0.571 (inactive) | 1.6e-05 (inactive) | 0.0074 (inactive) | 13% (inactive) | 17.2% (inactive)
Nc1cc(C(=O)O)ccc1Nc1ccccc1 | 423 | -9.8% (inactive) | 20.7% (inactive) | 86.5 | 15.1% (inactive) | 101 | -0.557 (inactive) | -4.4e-06 (inactive) | 0.0056 (inactive) | -4.17% (inactive) | -19% (inactive)
